Active and inactive are the calls of the source. No cut-off for these calls is given here.
Tests used:
Homo sapiens = species: Homo sapiens; assay: Binding affinity to L-type calcium channel diltiazem binding site (unknown origin) by radioligand binding assay
[1] = biological target: Sodium-dependent dopamine transporter (Homo sapiens) (UniProt Q01959); assay: Binding affinity to human dopamine transporter by radioligand binding assay
How it was run: (§1)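 CEREP panel binding measured by displacement of an antagonist radioligand.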

[2] = biological target: Beta-2 adrenergic receptor (Homo sapiens) (UniProt P07550); assay: Binding affinity to human beta-2 adrenergic receptor by radioligand binding assay
How it was run: (§2)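 CEREP panel binding measured by displacement of an agonist radioligand.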

[3] = biological target: D(1A) dopamine receptor (Homo sapiens) (UniProt P21728); assay: Binding affinity to human dopamine D1 receptor by radioligand binding assay; how it was run: as §1
[4] = biological target: Phosphatidylinositol 4-phosphate 3-kinase C2 domain-containing subunit alpha (Homo sapiens) (UniProt O00443); assay: Inhibition of PIK3C2A (unknown origin)
[5] = biological target: Tyrosine-protein kinase ZAP-70 (Homo sapiens) (UniProt P43403); assay: Inhibition of ZAP70 (unknown origin)
[6] = biological target: Serine/threonine-protein kinase TAO2 (Homo sapiens) (UniProt Q9UL54); assay: Inhibition of TAOK2 (unknown origin)
[7] = biological target: Serine/threonine-protein kinase 3 (Homo sapiens) (UniProt Q13188); assay: Inhibition of STK3 (unknown origin)
[8] = biological target: Rho-associated protein kinase 1 (Homo sapiens) (UniProt Q13464); assay: Inhibition of ROCK1 (unknown origin)
[9] = biological target: Serine/threonine-protein kinase Sgk1 (Homo sapiens) (UniProt O00141); assay: Inhibition of SGK (unknown origin)
[10] = biological target: cAMP-dependent protein kinase catalytic subunit alpha (Homo sapiens) (UniProt P17612); assay: Inhibition of PRKACA (unknown origin)
[11] = biological target: Serine/threonine-protein kinase pim-2 (Homo sapiens) (UniProt Q9P1W9); assay: Inhibition of PIM2 (unknown origin)
[12] = biological target: High affinity nerve growth factor receptor (Homo sapiens) (UniProt P04629); assay: Inhibition of NTRK1 (unknown origin)
[13] = biological target: Serine/threonine-protein kinase PAK 4 (Homo sapiens) (UniProt O96013); assay: Inhibition of PAK4 (unknown origin)
[14] = biological target: Serine/threonine-protein kinase Nek2 (Homo sapiens) (UniProt P51955); assay: Inhibition of NEK2 (unknown origin)
[15] = biological target: Serine/threonine-protein kinase 26 (Homo sapiens) (UniProt Q9P289); assay: Inhibition of MST4 (unknown origin)
[16] = biological target: Myosin light chain kinase 2, skeletal/cardiac muscle (Homo sapiens) (UniProt Q9H1R3); assay: Inhibition of MYLK2 (unknown origin)
[17] = biological target: Hepatocyte growth factor receptor (Homo sapiens) (UniProt P08581); assay: Inhibition of cMet (unknown origin)
[18] = biological target: MAP kinase p38 (Homo sapiens) (UniProt O15264+Q15759+Q16539+P53778); assay: Inhibition of p38 (unknown origin); assay type: protein assay
[19] = biological target: MAP kinase-activated protein kinase 2 (Homo sapiens) (UniProt P49137); assay: Inhibition of MAPKAPK2 (unknown origin)
[20] = biological target: Glycogen synthase kinase-3 beta (Homo sapiens) (UniProt P49841); assay: Inhibition of GSK3B (unknown origin)
[21] = biological target: Insulin receptor (Homo sapiens) (UniProt P06213); assay: Inhibition of INSR (unknown origin)
[22] = biological target: Fibroblast growth factor receptor 1 (Homo sapiens) (UniProt P11362); assay: Inhibition of FGFR1 (unknown origin)
[23] = biological target: Casein kinase II subunit alpha' (Homo sapiens) (UniProt P19784); assay: Inhibition of CSNK2A2 (unknown origin)
[24] = biological target: Serine/threonine-protein kinase Chk1 (Homo sapiens) (UniProt O14757); assay: Inhibition of CHEK1 (unknown origin)
[25] = biological target: Calcium/calmodulin-dependent protein kinase type II subunit alpha (Homo sapiens) (UniProt Q9UQM7); assay: Inhibition of CAMK2A (unknown origin)
[26] = biological target: CDK2/Cyclin A2 (Homo sapiens) (UniProt P24941+P20248); assay: Inhibition of CDK2/cyclin A (unknown origin); assay type: protein-complex assay
[27] = biological target: Aurora kinase A (Homo sapiens) (UniProt O14965); assay: Inhibition of AURKA (unknown origin)
[28] = biological target: Tyrosine-protein kinase BTK (Homo sapiens) (UniProt Q06187); assay: Inhibition of BTK (unknown origin)
[29] = biological target: Tyrosine-protein kinase ABL1 (Homo sapiens) (UniProt P00519); assay: Inhibition of ABL1 (unknown origin)
JHH2 = assay: Antiproliferative activity against human JHH2 cells at 10 uM after 5 days; assay type: functional, cell-based
How it was run: (§3)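 Cells plated in Optimem-GlutaMax medium and cultured overnight before exposure to 10 µM compound. Viability measured with CytoTox-Glo after 5 days of treatment.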

SNU-182 = assay: Antiproliferative activity against human SNU182 cells at 10 uM after 5 days; assay type: functional, cell-based; how it was run: as §3
SNU-449 = assay: Antiproliferative activity against human SNU449 cells at 10 uM after 5 days; assay type: functional, cell-based; how it was run: as §3
Pyruvate kinase PKM [30] = biological target: T1, Pyruvate kinase PKM (Homo sapiens, UniProt P14618); assay: Activation of PKM2 in human Snu182 cells assessed as oxygen consumption rate at 10 uM after 18 hrs; assay type: cell-based
How it was run: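 Snu182 cells seeded at 12k/well in RPMI with 10% FBS and 2 mM glutamine, cultured overnight, then given 10 µM compound for 18 h at 37°C, 5% CO2. Medium switched to XF DMEM with 5 mM glucose plus 10 µM compound; OCR and ECAR measured on a Seahorse XF96 analyzer.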
Target sequence in this assay (P14618 2-531 limits assumed): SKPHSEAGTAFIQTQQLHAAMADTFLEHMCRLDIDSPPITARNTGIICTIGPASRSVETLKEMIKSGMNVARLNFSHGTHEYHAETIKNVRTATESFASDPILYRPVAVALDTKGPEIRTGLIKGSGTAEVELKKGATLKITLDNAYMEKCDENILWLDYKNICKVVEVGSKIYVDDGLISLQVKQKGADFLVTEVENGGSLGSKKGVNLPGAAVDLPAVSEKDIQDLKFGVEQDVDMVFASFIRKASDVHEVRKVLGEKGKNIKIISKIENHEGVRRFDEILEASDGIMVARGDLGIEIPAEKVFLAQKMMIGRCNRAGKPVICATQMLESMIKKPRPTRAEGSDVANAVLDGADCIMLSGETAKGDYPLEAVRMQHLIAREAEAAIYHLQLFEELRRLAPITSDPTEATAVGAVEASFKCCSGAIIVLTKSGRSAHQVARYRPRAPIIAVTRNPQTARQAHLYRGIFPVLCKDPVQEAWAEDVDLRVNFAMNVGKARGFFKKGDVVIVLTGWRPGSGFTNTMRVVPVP

Pyruvate kinase PKM [31] = biological target: T1, Pyruvate kinase PKM; assay: Activation of PKM2 in human Huh7 cells assessed as formation of enzyme tetramers; assay type: cell-based; conditions: Huh-7
Target sequence in this assay (P14618 2-531 limits assumed): as above

Salmonella typhimurium = assay: Genotoxicity in Salmonella typhimurium by Ames test; assay type: toxicity, organism-based; conditions: salmonella enterica subsp. enterica serovar typhimurium
Pyruvate kinase PKM [32] = biological target: T1, Pyruvate kinase PKM; assay: Activation of PKM2 in human Huh7 cells assessed as production of pyruvate and ATP by fluorescence assay; assay type: cell-based, Huh-7
How it was run: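 Huh7 hepatocellular carcinoma cells were treated with compound and lysed, and the lysate was given PEP and ADP. The pyruvate formed was oxidized by pyruvate oxidase, and the fluorescence, proportional to pyruvate, was read as cellular pyruvate kinase activity.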

[33] = biological target: cGMP-inhibited 3',5'-cyclic phosphodiesterase 3B (Homo sapiens) (UniProt Q13370); assay: Binding affinity to human PDE3B
[34] = biological target: Cannabinoid receptor 1 (Homo sapiens) (UniProt P21554); assay: Binding affinity to cannabinoid CB1 receptor (unknown origin)
[35] = biological target: 5-hydroxytryptamine receptor 2B (Homo sapiens) (UniProt P41595); assay: Binding affinity to human 5-HT2B receptor by radioligand binding assay; how it was run: as §2
[36] = biological target: Histamine H1 receptor (Homo sapiens) (UniProt P35367); assay: Binding affinity to human histamine H1 receptor by radioligand binding assay; how it was run: as §1
[37] = biological target: Sodium-dependent noradrenaline transporter (Homo sapiens) (UniProt P23975); assay: Binding affinity to human norepinephrine transporter by radioligand binding assay; how it was run: as §1
[38] = biological target: Casein kinase I isoform alpha (Homo sapiens) (UniProt P48729); assay: Inhibition of CSNK1A1 (unknown origin)

Sequence of Rho-associated protein kinase 1 (Homo sapiens) (Q13464 2-1354 limits assumed): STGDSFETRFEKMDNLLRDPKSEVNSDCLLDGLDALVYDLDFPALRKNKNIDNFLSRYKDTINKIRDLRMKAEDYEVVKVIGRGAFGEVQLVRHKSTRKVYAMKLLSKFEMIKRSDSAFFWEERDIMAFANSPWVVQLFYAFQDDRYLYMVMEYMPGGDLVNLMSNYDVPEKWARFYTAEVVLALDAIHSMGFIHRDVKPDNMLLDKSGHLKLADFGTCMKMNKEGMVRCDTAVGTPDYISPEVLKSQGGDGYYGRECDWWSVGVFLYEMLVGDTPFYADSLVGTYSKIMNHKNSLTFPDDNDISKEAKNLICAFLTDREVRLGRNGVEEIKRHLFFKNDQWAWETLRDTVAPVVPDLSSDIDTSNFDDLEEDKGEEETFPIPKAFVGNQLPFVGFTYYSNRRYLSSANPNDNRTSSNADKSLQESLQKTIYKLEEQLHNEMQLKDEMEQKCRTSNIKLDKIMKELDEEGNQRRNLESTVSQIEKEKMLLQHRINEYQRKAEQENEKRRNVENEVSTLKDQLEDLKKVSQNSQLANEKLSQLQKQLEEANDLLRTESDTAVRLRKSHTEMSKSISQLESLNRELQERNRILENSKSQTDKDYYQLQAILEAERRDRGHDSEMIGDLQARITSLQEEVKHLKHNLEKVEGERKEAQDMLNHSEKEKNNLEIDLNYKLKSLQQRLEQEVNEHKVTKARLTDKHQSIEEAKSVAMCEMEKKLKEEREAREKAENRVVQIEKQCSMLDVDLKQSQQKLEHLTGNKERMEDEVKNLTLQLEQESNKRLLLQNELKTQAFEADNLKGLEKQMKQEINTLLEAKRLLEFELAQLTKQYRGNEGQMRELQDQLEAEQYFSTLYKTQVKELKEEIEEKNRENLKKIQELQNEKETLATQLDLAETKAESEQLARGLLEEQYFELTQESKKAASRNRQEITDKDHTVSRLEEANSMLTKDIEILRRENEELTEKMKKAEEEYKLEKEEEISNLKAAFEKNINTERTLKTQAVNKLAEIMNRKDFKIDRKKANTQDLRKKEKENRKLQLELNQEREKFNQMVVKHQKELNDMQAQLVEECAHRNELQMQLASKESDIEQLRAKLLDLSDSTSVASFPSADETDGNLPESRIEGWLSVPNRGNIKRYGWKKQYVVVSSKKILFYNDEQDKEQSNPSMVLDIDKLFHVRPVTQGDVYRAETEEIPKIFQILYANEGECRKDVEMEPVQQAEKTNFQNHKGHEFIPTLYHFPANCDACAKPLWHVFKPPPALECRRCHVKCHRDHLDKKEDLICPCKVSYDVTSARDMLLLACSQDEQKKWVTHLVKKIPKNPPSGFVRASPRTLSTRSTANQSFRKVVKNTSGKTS
Sequence of Glycogen synthase kinase-3 beta (Homo sapiens) (P49841 whole entry, looked up): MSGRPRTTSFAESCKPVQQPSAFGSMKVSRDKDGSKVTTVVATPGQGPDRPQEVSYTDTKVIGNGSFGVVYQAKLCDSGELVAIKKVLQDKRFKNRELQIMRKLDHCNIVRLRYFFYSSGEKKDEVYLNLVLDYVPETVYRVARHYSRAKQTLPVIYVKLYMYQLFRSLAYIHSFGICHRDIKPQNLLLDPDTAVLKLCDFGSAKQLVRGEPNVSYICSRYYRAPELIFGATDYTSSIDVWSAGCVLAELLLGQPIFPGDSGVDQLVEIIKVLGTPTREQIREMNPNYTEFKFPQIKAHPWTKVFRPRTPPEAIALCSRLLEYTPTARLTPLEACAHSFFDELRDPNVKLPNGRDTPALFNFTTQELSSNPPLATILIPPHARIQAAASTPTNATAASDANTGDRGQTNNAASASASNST
Sequence of D(1A) dopamine receptor (Homo sapiens) (P21728 whole entry, the tested form may be a part): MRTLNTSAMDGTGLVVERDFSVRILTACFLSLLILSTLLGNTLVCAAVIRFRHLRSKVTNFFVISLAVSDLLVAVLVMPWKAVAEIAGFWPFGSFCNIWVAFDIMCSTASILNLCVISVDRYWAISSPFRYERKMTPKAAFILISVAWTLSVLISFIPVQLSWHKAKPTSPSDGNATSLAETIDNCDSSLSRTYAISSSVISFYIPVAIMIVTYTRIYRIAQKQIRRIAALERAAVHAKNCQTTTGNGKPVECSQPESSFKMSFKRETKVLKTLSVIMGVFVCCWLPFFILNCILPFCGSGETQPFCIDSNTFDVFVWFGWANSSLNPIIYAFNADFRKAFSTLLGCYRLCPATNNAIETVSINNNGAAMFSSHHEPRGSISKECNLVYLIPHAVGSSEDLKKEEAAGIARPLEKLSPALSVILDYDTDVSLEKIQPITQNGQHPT
Sequence of Calcium/calmodulin-dependent protein kinase type II subunit alpha (Homo sapiens) (Q9UQM7 whole entry): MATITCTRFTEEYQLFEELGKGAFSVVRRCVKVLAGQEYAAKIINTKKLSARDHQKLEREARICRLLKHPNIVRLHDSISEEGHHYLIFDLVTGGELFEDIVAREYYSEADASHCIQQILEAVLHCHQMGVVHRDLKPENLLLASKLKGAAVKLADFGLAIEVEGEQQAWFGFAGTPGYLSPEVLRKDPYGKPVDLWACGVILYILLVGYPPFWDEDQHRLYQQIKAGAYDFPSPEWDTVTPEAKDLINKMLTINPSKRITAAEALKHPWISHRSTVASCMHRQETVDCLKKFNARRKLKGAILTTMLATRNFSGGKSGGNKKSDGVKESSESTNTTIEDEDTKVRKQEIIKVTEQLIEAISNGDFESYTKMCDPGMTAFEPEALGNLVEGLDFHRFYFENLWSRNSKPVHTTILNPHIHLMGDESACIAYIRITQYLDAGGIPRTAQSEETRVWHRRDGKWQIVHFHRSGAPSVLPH
Sequence of Serine/threonine-protein kinase Nek2 (Homo sapiens) (P51955 whole entry): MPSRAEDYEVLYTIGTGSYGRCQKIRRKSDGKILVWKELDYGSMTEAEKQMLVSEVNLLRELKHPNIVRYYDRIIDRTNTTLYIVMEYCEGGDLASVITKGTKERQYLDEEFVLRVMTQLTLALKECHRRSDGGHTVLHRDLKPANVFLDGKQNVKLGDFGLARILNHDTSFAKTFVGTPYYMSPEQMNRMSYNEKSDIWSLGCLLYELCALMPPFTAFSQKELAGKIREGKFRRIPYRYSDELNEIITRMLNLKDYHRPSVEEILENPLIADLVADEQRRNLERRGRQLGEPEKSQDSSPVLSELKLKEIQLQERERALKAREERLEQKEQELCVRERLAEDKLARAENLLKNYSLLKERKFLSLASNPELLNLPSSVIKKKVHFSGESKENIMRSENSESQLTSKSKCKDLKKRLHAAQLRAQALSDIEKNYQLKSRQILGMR
Sequence of 5-hydroxytryptamine receptor 2B (Homo sapiens) (P41595 whole entry): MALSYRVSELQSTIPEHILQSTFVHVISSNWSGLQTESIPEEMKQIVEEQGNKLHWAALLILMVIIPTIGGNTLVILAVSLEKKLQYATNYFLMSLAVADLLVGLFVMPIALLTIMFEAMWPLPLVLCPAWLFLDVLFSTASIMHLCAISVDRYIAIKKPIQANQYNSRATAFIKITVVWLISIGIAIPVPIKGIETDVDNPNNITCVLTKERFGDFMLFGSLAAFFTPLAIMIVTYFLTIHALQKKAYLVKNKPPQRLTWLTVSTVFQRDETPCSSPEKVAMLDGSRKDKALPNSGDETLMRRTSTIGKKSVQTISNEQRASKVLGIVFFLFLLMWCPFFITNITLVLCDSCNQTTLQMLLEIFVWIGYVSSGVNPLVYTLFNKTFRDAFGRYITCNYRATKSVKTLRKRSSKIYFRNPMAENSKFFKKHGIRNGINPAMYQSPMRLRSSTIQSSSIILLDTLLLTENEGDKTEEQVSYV
Sequence of Sodium-dependent noradrenaline transporter (Homo sapiens) (P23975 whole entry, canonical isoform): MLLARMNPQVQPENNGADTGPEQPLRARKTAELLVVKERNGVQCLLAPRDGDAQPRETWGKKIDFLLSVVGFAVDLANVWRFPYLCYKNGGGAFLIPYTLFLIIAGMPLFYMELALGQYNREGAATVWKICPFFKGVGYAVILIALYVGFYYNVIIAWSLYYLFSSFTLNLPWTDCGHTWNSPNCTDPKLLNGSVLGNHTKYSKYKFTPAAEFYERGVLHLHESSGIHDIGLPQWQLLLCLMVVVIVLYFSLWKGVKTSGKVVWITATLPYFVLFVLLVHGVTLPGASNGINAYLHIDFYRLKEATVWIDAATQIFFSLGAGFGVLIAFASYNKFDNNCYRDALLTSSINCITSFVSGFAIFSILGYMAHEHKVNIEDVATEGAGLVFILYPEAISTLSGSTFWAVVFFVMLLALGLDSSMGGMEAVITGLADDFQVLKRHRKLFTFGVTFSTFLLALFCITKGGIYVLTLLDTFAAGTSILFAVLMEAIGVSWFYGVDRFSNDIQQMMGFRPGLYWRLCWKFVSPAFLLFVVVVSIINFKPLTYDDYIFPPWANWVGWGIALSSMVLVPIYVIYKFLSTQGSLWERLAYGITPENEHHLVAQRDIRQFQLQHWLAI

Cc1cccc2nc(Cn3cnc4ccccc43)cc(=O)n12
Activity (Homo sapiens): inactive
Activity [1]: inactive
Activity [2]: inactive
Activity [3]: inactive
inhibition [4]: inactive
inhibition [5]: inactive
inhibition [6]: inactive
inhibition [7]: inactive
inhibition [8]: inactive
inhibition [9]: inactive
inhibition [10]: inactive
inhibition [11]: inactive
inhibition [12]: inactive
inhibition [13]: inactive
inhibition [14]: inactive
inhibition [15]: inactive
inhibition [16]: inactive
inhibition [17]: inactive
inhibition [18]: inactive
inhibition [19]: inactive
inhibition [20]: inactive
inhibition [21]: inactive
inhibition [22]: inactive
inhibition [23]: inactive
inhibition [24]: inactive
inhibition [25]: inactive
inhibition [26]: inactive
inhibition [27]: inactive
inhibition [28]: inactive
inhibition [29]: inactive
Activity (JHH2): inactive
Activity (SNU-182): inactive
Activity (SNU-449): inactive
Activity (Pyruvate kinase PKM [30]): 101%
Activity (Pyruvate kinase PKM [31]): Active
Activity (Salmonella typhimurium): Non-toxic
EC50 (Pyruvate kinase PKM [32]): 70 nM
Activity [33]: inactive
Activity [34]: inactive
Activity [35]: inactive
Activity [36]: inactive
Activity [37]: inactive
inhibition [38]: inactive

— ChEMBL document CHEMBL2385076, “Discovery of 2-((1H-benzo[d]imidazol-1-yl)methyl)-4H-pyrido[1,2-a]pyrimidin-4-ones as novel PKM2 activators” (Bioorg Med Chem Lett, 2013)
